Screening data: PubChem, several laboratories
This is a sample that favours compounds with a hit; in the whole collection about 2.1% have one here.
CCR6 antagonist: CCR6 receptor antagonists, primary screen, cell-based, CHO-K1, luminescence, beta-arrestin, uHTS; C-C chemokine receptor type 6 (Homo sapiens), P51684; CHO-K1 CCR6 PathHunter beta-arrestin, CCL20-stimulated; inhibition, % at 20 µM; 340,000 compounds, 0.49% hits;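 active = compounds whose inhibition of the agonist-driven luminescence signal at 20 µM reaches about 50%, limit read from the data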;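 also: cells stimulated with CCL20 at 14 nM final; plate controls were DMSO with CCL20 for no effect and DMSO without agonist for full effect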
CXCR6 inh: CXCR6 receptor inhibitors, primary screen, cell-based, beta-arrestin, luminescence, CHO-K1 PathHunter, 1536-well; inhibition, % at 20 µM; 360,000 compounds, 0.36% hits; AID 602244, 2012; in the data active = inhibition above about 34%, passing the limit was not always enough;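 also: antagonist mode with CXCL16 agonist at 10 nM final; 0% = 10 nM CXCL16 with DMSO and 100% = unstimulated wells without agonist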
Target sequence (O00574 whole entry, looked up): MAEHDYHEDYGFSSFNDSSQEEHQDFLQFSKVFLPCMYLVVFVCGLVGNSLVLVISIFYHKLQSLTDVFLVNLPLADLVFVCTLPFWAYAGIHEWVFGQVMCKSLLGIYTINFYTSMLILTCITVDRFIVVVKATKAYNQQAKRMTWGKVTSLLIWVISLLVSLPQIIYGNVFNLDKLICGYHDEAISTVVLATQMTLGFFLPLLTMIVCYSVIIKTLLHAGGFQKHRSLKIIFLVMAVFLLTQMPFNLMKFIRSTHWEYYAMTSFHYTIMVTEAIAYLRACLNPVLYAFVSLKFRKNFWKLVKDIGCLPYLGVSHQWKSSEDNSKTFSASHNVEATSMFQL
EBI2 antag: EBI2 receptor antagonists, beta-arrestin recruitment, primary screen, cell-based, luminescence, 7a,25-OHC stimulation, uHTS; G-protein coupled receptor 183 (Homo sapiens), P32249; 7a,25-OHC stimulated; inhibition, % at 5 µM; 360,000 compounds, 0.81% hits; AID 651636, 2012; in the data active = inhibition above about 38%;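 also: enzyme fragment complementation signal reports receptor beta-arrestin coupling in cells; 0% = agonist plus DMSO wells and 100% = wells without agonist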
APJ antagonist: antagonists of human apelin receptor APJ, primary screen, CHO-K1 cells, beta-arrestin complementation, luminescence; P35414; inhibition, % at 20 µM; 330,000 compounds, 0.32% hits; AID 2521, 2010;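 active = inhibition above about 40% at 20 µM, limit read from the data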;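 also: cells challenged with 10 nM apelin-13 agonist together with compound; plate controls were apelin-13 plus DMSO wells for no effect and DMSO wells lacking apelin-13 for full effect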
APJ ag: agonists of human apelin receptor APJ, primary screen, CHO-K1 cells, PathHunter beta-arrestin, luminescence. P35414. 0% DMSO wells, 100% apelin. activation, % at 20 µM. 330,000 compounds, 0.11% hits;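 active = activation more than six SD over the plate average, tested at 20 µM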;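 also: 0% = DMSO alone and 100% = apelin-13 at 10 nM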
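Assay system: engineered CHO-K1 APJ arrestin reporter cells; Amount: 1000 CHO-K1 reporter cells seeded per well; Dosing: one dose, 20 µM compound, 1% DMSO; Times: compound stimulation 90 min at 25 °C, detection 60 min; Measured by: luminescent beta-gal fragment complementation, chemiluminescent substrate; Read-out: APJ–arrestin association signal; Controls: DMSO vs Apelin-13 10 nM.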
m5-HT2A agonist: mouse Htr2a agonists via beta-arrestin recruitment, primary screen, cell-based, luminescence; 5-hydroxytryptamine receptor 2A (Mus musculus), P35363; CHO-K1 mHTR2A beta-arrestin complementation; percent of 30 µM serotonin response; activation, % at 7.6 µM; 360,000 compounds, 0.66% hits; AID 624169, 2012;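 active = activation above a run cutoff, the mean activation of all tested compounds plus 3 SD, cut at about 14% in these data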;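 also: 0% = plate median of compound wells and 100% = 30 µM serotonin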
APJ antag confirm: APJ antagonists blocking beta-arrestin recruitment, confirmation, cell-based, luminescence, single concentration, uHTS hits | shares compounds with APJ antagonist | antagonist mode | inhibition, % at 20 µM | 950 compounds, 66% hits | AID 2766, 2010; in the data active = inhibition above about 50%
CXCR6 confirm: CXCR6 receptor antagonists, confirmation, cell-based, single concentration, beta-arrestin, luminescence; CHO-K1 CXCR6 PathHunter beta-arrestin; inhibition, % at 20 µM; 700 compounds, 65% hits; shares compounds with CXCR6 inh; AID 602409, 2012;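 active = mean inhibition over four retests above 40%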;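 also: receptor stimulated with 10 nM CXCL16 agonist; beta-galactosidase fragment complementation upon beta-arrestin recruitment to receptor; plate controls were CXCL16 plus DMSO for no effect and DMSO without CXCL16 for full effect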
EBI2 conf: EBI2 antagonist hit retest, beta-arrestin, confirmation, cell-based, single concentration, luminescence, 7a,25-OHC stimulation; shares compounds with EBI2 antag; 2,400 compounds, 29% hits; inhibition, % at 5 µM; 7a,25-OHC antagonism; AID 651997, 2013;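 active = inhibition of at least 50%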
EBI2 agonist: EBI2 agonist activity of antagonist hits, confirmation, counter-screen for EBI2 antagonist project, cell-based, single concentration, agonist mode, luminescence. shares compounds with EBI2 antag. EBI2-expressing cells, 60 min; 0% vehicle, 100% 7α,25-dihydroxycholesterol control. activation, % at 5 µM. 2,400 tested, under 10 active;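 active = activation of at least 50%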
bGal cs: E. coli beta-galactosidase enzyme inhibition, confirmation, counter-screen for EBI2 antagonist project, biochemical, luminescence, single concentration; shares compounds with EBI2 antag; purified beta-galactosidase, luminescent Galacton Star, 15 min; inhibition, % at 5 µM; 2,400 compounds, 1% hits; AID 652176, 2013;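 active = replicate-average signal at least 3 plate SD below neutral wells, shown as high inhibition, flagging enzyme-inhibiting false positives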;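 also: 0% = DMSO wells with enzyme and 100% = wells lacking enzyme; higher means stronger loss of beta-gal luminescence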
Active calls of the source: *; . = no result given.

SMILES	CCR6 antagonist	CXCR6 inh	EBI2 antag	APJ antagonist	APJ ag	m5-HT2A agonist	APJ antag confirm	CXCR6 confirm	others
COC(=O)C1=C(c2ccc(OC)cc2)OC(=O)C1(C)C	-1	0	-6	-7	-2	6	.	.
Cc1ccc(OCC(=O)N/N=C/c2cn[nH]c2-c2ccc(Cl)c(Cl)c2)cc1	-19	-20	8	-17	13	-7	.	.
NNc1ccc([N+](=O)[O-])c2[nH][nH]c(=O)c12	.	15	-10	.	.	-1	.	.
COc1ccc(CNC(=O)N2CCN(S(=O)(=O)c3ccccc3F)CC2)cc1	2	1	13	20	-1	-1	.	.
COc1ccccc1Nc1nc(NCc2ccco2)c2ccccc2n1	-3	-10	-8	10	-3	-9	.	.
Cc1ccc2nc3sc(C(=O)N4CCCc5ccccc54)c(N)c3cc2c1	19	-3	54*	76*	-13	-2	-8	.	EBI2 conf=55*;EBI2 agonist=0;bGal cs=10
COCCCNCCOCCSc1ccc(Cl)cc1	16	5	-7	4	-1	-1	.	.
CC(=O)NS(=O)(=O)c1ccc(Nc2ccc([N+](=O)[O-])c3nonc23)cc1	55*	51*	14	45*	-8	-2	101*	47*
N#Cc1ccc(NC(=O)Nc2cccc(C#N)c2)cc1	-4	-11	-8	.	.	-1	.	.
Cc1cc(Br)cn2c(Cc3ccsc3)c(C3CCCCC3)nc12	.	2	1	.	.	8	.	.
Cc1ccc(NC(=O)COC(=O)CN2C(=O)C3CCCCC3C2=O)cc1S(=O)(=O)N1CCOCC1 (centres undefined)	11	2	-2	12	-4	2	.	.
COc1cc(/C=C/c2ccc3cccc(O)c3n2)cc(OC)c1OC	77*	72*	62*	49*	-11	-5	58*	85*
CCOC(=O)C1C(C)N=C2SCC(=O)N2C1c1cccc(Br)c1 (centres undefined)	23	-2	38*	41*	-6	2	33	.	EBI2 conf=-6;EBI2 agonist=-1;bGal cs=-11
O=c1cc(CSc2ccc(Cl)cc2)nc(-c2ccccn2)[nH]1	79*	54*	48*	51*	-11	-8	70*	68*
Cc1cccc(NC(=S)NNc2ncc(C(F)(F)F)cc2Cl)c1	91*	52*	22	54*	-2	-9	89*	53*
CCn1c(Cl)c(C=O)s/c1=N\S(=O)(=O)c1ccccc1	105*	89*	32	96*	0	-9	105*	105*
CC(C)(C)c1ccc(C(=O)N2CCC2(C)C(=O)Nc2cccc3ncccc23)cc1 (centres undefined)	.	-10	7	.	.	1	.	.
CC(C)c1ccc(O)c(NC(=S)NC(=O)c2cccnc2)c1	69*	60*	22	59*	-10	-9	84*	67*
C/C(=N\NC(=O)COc1ccccc1-c1ccccc1)c1ccccn1	89*	66*	62*	62*	-10	1	88*	102*	EBI2 conf=71*;EBI2 agonist=-1;bGal cs=5
CC(=O)Nc1cccc(C(=O)OCC(=O)c2ccc(S(=O)(=O)N3CCCCC3)cc2)c1	54*	42*	-8	49*	-18	6	71*	14
CC1(C)CC(=O)C(C=Nc2ccc(C(=O)c3ccccc3)cc2N=CC2=C(O)CC(C)(C)CC2=O)=C(O)C1	111*	103*	74*	120*	-18	3	156*	114*	EBI2 conf=93*;EBI2 agonist=-6;bGal cs=83*
C/C(=N\NC(=O)C(C)Oc1ccc([N+](=O)[O-])cc1)c1ccccn1 (centres undefined)	77*	74*	15	56*	-12	0	73*	90*
COC(=O)c1ccc(-c2nn(C)c(=O)c3ccccc23)cc1	8	1	-2	-53	-3	-2	.	.
CN1OC[C@@H]2CN(Cc3ccc(Cl)cc3)[C@H](c3ccc(N4CCCCC4)cc3)C[C@@H]21	.	11	16	.	.	-2	.	.
NNc1nc(-c2ccccc2)cc(-c2ccccc2O)n1	85*	79*	42	57*	-14	-17	143*	84*
CCc1ccc2c(COC(=O)C3CSC4(C)CCC(=O)N34)cc(=O)oc2c1 (centres undefined)	7	-5	6	-15	0	1	.	.
S=C(N/N=C/c1ccccc1)N1CCOCC1	68*	41*	-14	48*	-9	8	72*	75*
COc1cc(C2c3[nH]c4ccccc4c3C[C@H]3C(=O)N(C4CC4)CC(=O)N23)ccc1OC(C)C (some centres undefined)	4	-6	8	6	-1	4	.	.
Cc1ccc(C(=O)CNc2ccc(Br)cc2)cc1	56*	39	74*	84*	-16	-5	102*	.	EBI2 conf=66*;EBI2 agonist=-4;bGal cs=4
